Measurements reported in ChEMBL document CHEMBL4689842, “EUbOPEN Chemogenomics Library wave 1” (2021).

System: Fibroblast
Test: Multiplex assay against human fibroblast
Format: toxicity, cell-based
Summary of the method: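 Live cells were stained at seeding with Hoechst33342, BioTracker Green Microtubule Cytoskeleton Dye, MitoTracker Red and Annexin V Alexa Fluor 680, then imaged on a CQ1 microscope at 37°C and 5% CO2 after compound addition. CellPathfinder machine-learning gating split cells into Hoechst high-intensity objects or normal cells. Normal cells were split into healthy, pyknosed or fragmented nuclei, and pyknosed cells into mitotic or apoptotic. Tubulin, mitochondrial-mass and membrane-permeability phenotypes are per cents of healthy-nucleus cells.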

[1] = 12 h, 1 µM, compound concentration 1 uM, replicate 1
[2] = 12 h, 1 µM, compound concentration 1 uM, replicate 2
[3] = 12 h, 10 µM, compound concentration 10 uM, replicate 1
[4] = 12 h, 10 µM, compound concentration 10 uM, replicate 2
[5] = 24 h, 1 µM, compound concentration 1 uM, replicate 1
[6] = 24 h, 1 µM, compound concentration 1 uM, replicate 2
[7] = 24 h, 10 µM, compound concentration 10 uM, replicate 1
[8] = 24 h, 10 µM, compound concentration 10 uM, replicate 2

SMILES: CCN(CC)CCCCNc1ncc2cc(-c3cc(OC)cc(OC)c3)c(NC(=O)NC(C)(C)C)nc2n1 [PD-173074]
- Population Apoptotic (%) [1]: 61%
- Population Fragmented Nuclei (%) [1]: 20%
- Population Hoechst High Intensity Objects (%) [1]: 70%
- Population Membrane Permeable-Phenotype (%) [1]: 2%
- Population Mitotic Cells (%) [1]: 38%
- Population Normal (%) [1]: 29%
- Population Pyknosed Nuclei (%) [1]: 63%
- Population Tubulin-Different-Phenotype (%) [1]: 8%
- Total Cell Count [1]: 749
- Population Apoptotic (%) [2]: 67%
- Population Fragmented Nuclei (%) [2]: 46%
- Population Healthy Nuclei (%) [2]: 15%
- Population Hoechst High Intensity Objects (%) [2]: 72%
- Population Membrane Permeable-Phenotype (%) [2]: 13%
- Population Mitochondria Different-Phenotype (%) [2]: 0%
- Population Mitotic Cells (%) [2]: 32%
- Population Normal (%) [2]: 27%
- Population Pyknosed Nuclei (%) [2]: 38%
- Population Tubulin-Different-Phenotype (%) [2]: 0%
- Total Cell Count [2]: 352
- Population Apoptotic (%) [3]: 60%
- Population Fragmented Nuclei (%) [3]: 44%
- Population Healthy Nuclei (%) [3]: 34%
- Population Hoechst High Intensity Objects (%) [3]: 57%
- Population Membrane Permeable-Phenotype (%) [3]: 0%
- Population Mitotic Cells (%) [3]: 39%
- Population Normal (%) [3]: 42%
- Population Pyknosed Nuclei (%) [3]: 20%
- Population Tubulin-Different-Phenotype (%) [3]: 6%
- Total Cell Count [3]: 786
- Population Apoptotic (%) [4]: 66%
- Population Fragmented Nuclei (%) [4]: 54%
- Population Healthy Nuclei (%) [4]: 32%
- Population Hoechst High Intensity Objects (%) [4]: 61%
- Population Membrane Permeable-Phenotype (%) [4]: 16%
- Population Mitochondria Different-Phenotype (%) [4]: 4%
- Population Mitotic Cells (%) [4]: 33%
- Population Normal (%) [4]: 38%
- Population Pyknosed Nuclei (%) [4]: 12%
- Population Tubulin-Different-Phenotype (%) [4]: 8%
- Total Cell Count [4]: 189
- Population Apoptotic (%) [5]: 59%
- Population Fragmented Nuclei (%) [5]: 32%
- Population Healthy Nuclei (%) [5]: 13%
- Population Hoechst High Intensity Objects (%) [5]: 74%
- Population Membrane Permeable-Phenotype (%) [5]: 0%
- Population Mitotic Cells (%) [5]: 40%
- Population Normal (%) [5]: 25%
- Population Pyknosed Nuclei (%) [5]: 53%
- Population Tubulin-Different-Phenotype (%) [5]: 9%
- Total Cell Count [5]: 594
- Population Apoptotic (%) [6]: 62%
- Population Fragmented Nuclei (%) [6]: 44%
- Population Healthy Nuclei (%) [6]: 12%
- Population Hoechst High Intensity Objects (%) [6]: 72%
- Population Membrane Permeable-Phenotype (%) [6]: 16%
- Population Mitochondria Different-Phenotype (%) [6]: 0%
- Population Mitotic Cells (%) [6]: 37%
- Population Normal (%) [6]: 27%
- Population Pyknosed Nuclei (%) [6]: 43%
- Population Tubulin-Different-Phenotype (%) [6]: 0%
- Total Cell Count [6]: 339
- Population Apoptotic (%) [7]: 51%
- Population Fragmented Nuclei (%) [7]: 42%
- Population Healthy Nuclei (%) [7]: 39%
- Population Membrane Permeable-Phenotype (%) [7]: 2%
- Population Mitochondria Different-Phenotype (%) [7]: 0%
- Population Mitotic Cells (%) [7]: 48%
- Population Pyknosed Nuclei (%) [7]: 18%
- Population Tubulin-Different-Phenotype (%) [7]: 5%
- Total Cell Count [7]: 734
- Population Apoptotic (%) [8]: 60%
- Population Fragmented Nuclei (%) [8]: 58%
- Population Healthy Nuclei (%) [8]: 28%
- Population Hoechst High Intensity Objects (%) [8]: 58%
- Population Membrane Permeable-Phenotype (%) [8]: 28%
- Population Mitochondria Different-Phenotype (%) [8]: 14%
- Population Mitotic Cells (%) [8]: 40%
- Population Normal (%) [8]: 41%
- Population Pyknosed Nuclei (%) [8]: 13%
- Population Tubulin-Different-Phenotype (%) [8]: 19%
- Total Cell Count [8]: 177

SMILES: Cc1nc(Nc2n[nH]c3c2CN(C(=O)N[C@H](CN(C)C)c2ccccc2)C3(C)C)c2sccc2n1 [PF-03758309]
- Population Apoptotic (%) [1]: 82%
- Population Fragmented Nuclei (%) [1]: 33%
- Population Healthy Nuclei (%) [1]: 48%
- Population Hoechst High Intensity Objects (%) [1]: 13%
- Population Membrane Permeable-Phenotype (%) [1]: 6%
- Population Mitochondria Different-Phenotype (%) [1]: 2%
- Population Mitotic Cells (%) [1]: 17%
- Population Normal (%) [1]: 86%
- Population Pyknosed Nuclei (%) [1]: 18%
- Population Tubulin-Different-Phenotype (%) [1]: 2%
- Total Cell Count [1]: 216
- Population Apoptotic (%) [2]: 60%
- Population Fragmented Nuclei (%) [2]: 54%
- Population Healthy Nuclei (%) [2]: 37%
- Population Hoechst High Intensity Objects (%) [2]: 28%
- Population Membrane Permeable-Phenotype (%) [2]: 0%
- Population Mitochondria Different-Phenotype (%) [2]: 13%
- Population Mitotic Cells (%) [2]: 40%
- Population Normal (%) [2]: 71%
- Population Pyknosed Nuclei (%) [2]: 8%
- Population Tubulin-Different-Phenotype (%) [2]: 13%
- Total Cell Count [2]: 83
- Population Apoptotic (%) [3]: 62%
- Population Fragmented Nuclei (%) [3]: 35%
- Population Healthy Nuclei (%) [3]: 51%
- Population Hoechst High Intensity Objects (%) [3]: 11%
- Population Membrane Permeable-Phenotype (%) [3]: 9%
- Population Mitochondria Different-Phenotype (%) [3]: 10%
- Population Mitotic Cells (%) [3]: 37%
- Population Normal (%) [3]: 88%
- Population Pyknosed Nuclei (%) [3]: 12%
- Population Tubulin-Different-Phenotype (%) [3]: 32%
- Total Cell Count [3]: 240
- Population Apoptotic (%) [4]: 40%
- Population Fragmented Nuclei (%) [4]: 57%
- Population Healthy Nuclei (%) [4]: 25%
- Population Hoechst High Intensity Objects (%) [4]: 39%
- Population Membrane Permeable-Phenotype (%) [4]: 0%
- Population Mitochondria Different-Phenotype (%) [4]: 20%
- Population Mitotic Cells (%) [4]: 60%
- Population Normal (%) [4]: 60%
- Population Pyknosed Nuclei (%) [4]: 16%
- Population Tubulin-Different-Phenotype (%) [4]: 33%
- Total Cell Count [4]: 98
- Population Apoptotic (%) [5]: 70%
- Population Fragmented Nuclei (%) [5]: 25%
- Population Healthy Nuclei (%) [5]: 53%
- Population Hoechst High Intensity Objects (%) [5]: 16%
- Population Membrane Permeable-Phenotype (%) [5]: 7%
- Population Mitochondria Different-Phenotype (%) [5]: 8%
- Population Mitotic Cells (%) [5]: 29%
- Population Normal (%) [5]: 83%
- Population Pyknosed Nuclei (%) [5]: 20%
- Population Tubulin-Different-Phenotype (%) [5]: 7%
- Total Cell Count [5]: 181
- Population Apoptotic (%) [6]: 75%
- Population Fragmented Nuclei (%) [6]: 59%
- Population Healthy Nuclei (%) [6]: 33%
- Population Hoechst High Intensity Objects (%) [6]: 28%
- Population Membrane Permeable-Phenotype (%) [6]: 0%
- Population Mitochondria Different-Phenotype (%) [6]: 10%
- Population Mitotic Cells (%) [6]: 25%
- Population Normal (%) [6]: 71%
- Population Pyknosed Nuclei (%) [6]: 6%
- Population Tubulin-Different-Phenotype (%) [6]: 0%
- Total Cell Count [6]: 82
- Population Apoptotic (%) [7]: 67%
- Population Fragmented Nuclei (%) [7]: 30%
- Population Healthy Nuclei (%) [7]: 54%
- Population Hoechst High Intensity Objects (%) [7]: 20%
- Population Membrane Permeable-Phenotype (%) [7]: 15%
- Population Mitochondria Different-Phenotype (%) [7]: 6%
- Population Mitotic Cells (%) [7]: 32%
- Population Normal (%) [7]: 79%
- Population Pyknosed Nuclei (%) [7]: 15%
- Population Tubulin-Different-Phenotype (%) [7]: 40%
- Total Cell Count [7]: 254
- Population Apoptotic (%) [8]: 100%
- Population Fragmented Nuclei (%) [8]: 48%
- Population Healthy Nuclei (%) [8]: 45%
- Population Hoechst High Intensity Objects (%) [8]: 34%
- Population Membrane Permeable-Phenotype (%) [8]: 11%
- Population Mitochondria Different-Phenotype (%) [8]: 22%
- Population Mitotic Cells (%) [8]: 0%
- Population Normal (%) [8]: 65%
- Population Pyknosed Nuclei (%) [8]: 6%
- Population Tubulin-Different-Phenotype (%) [8]: 44%
- Total Cell Count [8]: 92
